# Measurements: ChEMBL document CHEMBL1641374, “Synthesis of antiproliferative flavones from calycopterin, major flavonoid of Calycopteris floribunda Lamk” (Bioorg Med Chem, 2011)
# Active and inactive are the calls of the source. The rule behind the calls is not given here.
# Experiments:
# KB [1] = assay: Cytotoxicity against human KB cells at 10^-6 M after 72 hrs by MTS assay; type: functional
# Procedure, shortened: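 KB cells in D-MEM with 10% FCS were seeded at 600 cells/well and dosed 24 h later with flavone at 10^-6 M in DMSO. Controls received DMSO at 1% final. After 72 h, MTS was added for 3 h at 37 °C and A490 read in triplicate. Growth inhibition (%) = (1 − OD treated/OD control)×100.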
# KB [2] = assay: Induction of cell cycle arrest in human KB cells assessed as accumulation at subG1 phase at 20 nM after 24 hrs by propidium iodide staining-based flow cytometry (reference value: 0.7%); type: functional
# KB [3] = assay: Induction of cell cycle arrest in human KB cells assessed as accumulation at G0/G1phase at 20 nM after 24 hrs by propidium iodide staining-based flow cytometry (reference value: 72.9%); type: functional
# KB [4] = assay: Induction of cell cycle arrest in human KB cells assessed as accumulation at G2/M phase at 20 nM after 48 hrs by propidium iodide staining-based flow cytometry (reference value: 13.8%); type: functional
# KB [5] = assay: Induction of cell cycle arrest in human KB cells assessed as accumulation at subG1 phase at 20 nM after 48 hrs by propidium iodide staining-based flow cytometry (reference value: 1.2%); type: functional
# KB [6] = assay: Induction of cell cycle arrest in human KB cells assessed as accumulation at S phase at 20 nM after 24 hrs by propidium iodide staining-based flow cytometry (reference value: 6.9%); type: functional
# KB [7] = assay: Induction of cell cycle arrest in human KB cells assessed as accumulation at S phase at 20 nM after 48 hrs by propidium iodide staining-based flow cytometry (reference value: 18.4%); type: functional
# KB [8] = assay: Induction of cell cycle arrest in human KB cells assessed as accumulation at G0/G1phase at 20 nM after 48 hrs by propidium iodide staining-based flow cytometry (reference value: 66.6%); type: functional
# KB [9] = assay: Induction of cell cycle arrest in human KB cells assessed as accumulation at G2/M phase at 20 nM after 24 hrs by propidium iodide staining-based flow cytometry (reference value: 19.6%); type: functional
# HL-60 [10] = assay: Induction of apoptosis in human HL60 cells assessed as induction of caspase 3/7 activation at 100 nM relative to control; type: functional
# Procedure, shortened: (§1)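 HL60 cells (20,000/well) were treated 24 and 48 h with compounds in DMSO. Vehicle and doxorubicine served as controls. Fluorescence (ex 360/em 465 nm) was followed over 3 h.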
# [11] = Inhibition of sheep brain tubulin polymerization at 2x10'-5 M after 5 mins; parameters: species or system Ovis aries
# Procedure, shortened: (§2)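 Sheep brain microtubule proteins were purified by two assembly/disassembly cycles (37 °C/0 °C) in 100 mM MES pH 6.6, 1 mM EGTA, 0.5 mM MgCl2. Polymerization rate was followed by turbidity at 350 nm, with deoxypodophyllotoxin as reference. Compounds were tested at ~2×10^-5 M for % inhibition, with IC50 determined for selected compounds.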
# KB [12] = assay: Induction of cell cycle arrest in human KB cells assessed as accumulation at S phase at 50 nM after 24 hrs by propidium iodide staining-based flow cytometry (reference value: 6.9%); type: functional
# PC-3 = assay: Cytotoxicity against human PC3 cells after 72 hrs by MTS assay; type: functional, cell-based; details: PC-3, 72 h
# KB [13] = assay: Induction of cell cycle arrest in human KB cells assessed as accumulation at G2/M phase at 50 nM after 48 hrs by propidium iodide staining-based flow cytometry (reference value: 13.8%); type: functional
# HL-60 [14] = assay: Induction of apoptosis in human HL60 cells assessed as late apoptosis cells at 50 nM after 48 hrs by annexin-V-PE/7-AAD staining (reference value: 0.1%); type: functional
# HepG2 = assay: Cytotoxicity against human HepG2 cells after 72 hrs by MTS assay; type: functional, cell-based; details: HepG2, 72 h
# HCT-15 = assay: Cytotoxicity against human HCT15 cells after 72 hrs by MTS assay; type: functional, cell-based; details: HCT-15, 72 h
# KB [15] = assay: Induction of cell cycle arrest in human KB cells assessed as accumulation at G0/G1phase at 50 nM after 48 hrs by propidium iodide staining-based flow cytometry (reference value: 66.6%); type: functional
# HL-60 [16] = assay: Induction of apoptosis in human HL60 cells assessed as late apoptosis cells at 50 nM after24 hrs by annexin-V-PE/7-AAD staining (reference value: 0.2%); type: functional
# HL-60 [17] = assay: Induction of apoptosis in human HL60 cells assessed as viable cells at 50 nM after24 hrs by annexin-V-PE/7-AAD staining (reference value: 97.2%); type: functional; details: read-out: Activity
# SF-268 = assay: Cytotoxicity against human SF268 cells after 72 hrs by MTS assay; type: functional, cell-based; details: SF-268, 72 h
# KB [18] = assay: Induction of cell cycle arrest in human KB cells assessed as accumulation at subG1 phase at 50 nM after 48 hrs by propidium iodide staining-based flow cytometry (reference value: 1.2%); type: functional
# SK-OV-3 = assay: Cytotoxicity against human SKOV3 cells after 72 hrs by MTS assay; type: functional, cell-based; details: SK-OV-3, 72 h
# HL-60 [19] = assay: Cytotoxicity against human HL60 cells after 72 hrs by MTS assay; type: functional, cell-based; details: HL-60, 72 h
# HCT-116 = assay: Cytotoxicity against human HCT116 cells after 72 hrs by MTS assay; type: functional, cell-based; details: HCT-116, 72 h
# K562 = assay: Cytotoxicity against human K562 cells after 72 hrs by MTS assay; type: functional, cell-based; details: K562, 72 h
# KB [20] = assay: Induction of cell cycle arrest in human KB cells assessed as accumulation at G2/M phase at 50 nM after 24 hrs by propidium iodide staining-based flow cytometry (reference value: 19.6%); type: functional
# HL-60 [21] = assay: Induction of apoptosis in human HL60 cells assessed as early apoptosis cells at 50 nM after24 hrs by annexin-V-PE/7-AAD staining (reference value: 2.6%); type: functional
# Ovis aries = species: Ovis aries; assay: Inhibition of sheep brain tubulin polymerization after 5 mins; procedure, shortened: as §2
# KB [22] = assay: Induction of cell cycle arrest in human KB cells assessed as accumulation at subG1 phase at 50 nM after 24 hrs by propidium iodide staining-based flow cytometry (reference value: 0.7%); type: functional
# KB [23] = assay: Induction of cell cycle arrest in human KB cells assessed as accumulation at S phase at 50 nM after 48 hrs by propidium iodide staining-based flow cytometry (reference value: 18.4%); type: functional
# [24] = Cytotoxicity against human HL60R cells after 72 hrs by MTS assay; type: functional, cell-based; details: HL-60, 72 h
# KB [25] = assay: Induction of cell cycle arrest in human KB cells assessed as accumulation at G0/G1phase at 50 nM after 24 hrs by propidium iodide staining-based flow cytometry (reference value: 72.9%); type: functional
# MIA PaCa-2 = assay: Cytotoxicity against human MIAPaCa2 cells after 72 hrs by MTS assay; type: functional, cell-based; details: MIA PaCa-2, 72 h
# OVCAR-8 = assay: Cytotoxicity against human OVCAR8 cells after 72 hrs by MTS assay; type: functional, cell-based; details: OVCAR-8, 72 h
# A549 = assay: Cytotoxicity against human A549 cells after 72 hrs by MTS assay; type: functional, cell-based; details: A549, 72 h
# HT-29 = assay: Cytotoxicity against human HT-29 cells after 72 hrs by MTS assay; type: functional, cell-based; details: HT-29, 72 h
# HL-60 [26] = assay: Induction of apoptosis in human HL60 cells assessed as viable cells at 50 nM after 48 hrs by annexin-V-PE/7-AAD staining (reference value: 97.4%); type: functional; details: HL-60, 48 h, read-out: Activity
# [27] = Cytotoxicity against human MCF7/R cells after 72 hrs by MTS assay; type: functional, cell-based; details: MCF7R
# HL-60 [28] = assay: Induction of apoptosis in human HL60 cells assessed as induction of caspase 3/7 activation at 100 uM; type: functional, cell-based; procedure, shortened: as §1
# KB [29] = assay: Cytotoxicity against human KB cells after 72 hrs by MTS assay; type: functional, cell-based
smiles,measurement,setting,value
COc1ccc(-c2oc3c(OC)c(OC)c(OC)c(O)c3c(=O)c2OC)cc1CN,Activity,KB [1],<=13%
COc1ccc(-c2oc3c(OC)c(OC)c(OC)c(O)c3c(=O)c2OC)cc1CN(C)C,Activity,KB [1],<=13%
COc1ccc(-c2oc3c(OC)c(OC)c(OC)c(O)c3c(=O)c2OC)cc1-c1cc(-c2oc3c(OC)c(OC)c(OC)c(O)c3c(=O)c2OC)ccc1OC,Activity,KB [1],<=13%
COc1ccc(/C=C\c2cc(OC)c(OC)c(OC)c2)cc1O [COMBRETASTATIN A4],Activity,KB [2],13.8%
same,Activity,KB [3],9.5%
same,Activity,KB [4],0.8%
same,Activity,KB [5],43.5%
same,Activity,KB [6],26.7%
same,Activity,KB [7],44%
same,Activity,KB [8],27.4%
same,Activity,KB [9],50.1%
COc1ccc(-c2oc3c(OC)c(OC)c(OC)c(O)c3c(=O)c2OC)cc1CO,Activity,KB [1],<=13%
COc1c(OC)c(O)c2c(=O)c(OC)c(-c3ccc(O)cc3)oc2c1OC [CALYCOPTERIN],Activity,KB [1],0%
COc1ccc(-c2oc3c(OC)c(OC)c(OC)c(O)c3c(=O)c2OC)cc1O,fold change (FC),HL-60 [10],5.7
same,IC50,[11],8.9 µM
same,Activity,KB [12],18.5%
same,IC50,PC-3,> 1000 nM
same,Activity,KB [13],11.8%
same,Activity,HL-60 [14],7.2%
same,IC50,HepG2,174 nM
same,IC50,HCT-15,14 nM
same,Activity,KB [15],27.4%
same,Activity,HL-60 [16],0.8%
same,viability at 0.05 µM,HL-60 [17],72.4%
same,IC50,SF-268,186 nM
same,Activity,KB [18],22.2%
same,IC50,SK-OV-3,22 nM
same,IC50,HL-60 [19],36 nM
same,IC50,HCT-116,23 nM
same,IC50,K562,7 nM
same,Activity,KB [20],45.3%
same,Activity,HL-60 [21],26.7%
same,inhibition,Ovis aries,3%
same,Activity,KB [22],14.9%
same,Activity,KB [23],38.6%
same,IC50,[24],5 nM
same,Activity,KB [1],96%
same,Activity,KB [25],21.3%
same,IC50,MIA PaCa-2,12 nM
same,IC50,OVCAR-8,40 nM
same,IC50,A549,58 nM
same,IC50,HT-29,3.14 µM
same,viability at 0.05 µM,HL-60 [26],30.8%
same,IC50,[27],17 nM
COc1ccc(-c2oc3c(OC)c(OC)c(OC)c(OC)c3c(=O)c2OC)cc1N,Activity,HL-60 [28],inactive
same,inhibition,Ovis aries,5%
same,Activity,KB [1],17%
COc1ccc(-c2oc3c(O)c(OC)c(OC)c(O)c3c(=O)c2OC)cc1N,IC50,KB [29],> 10 µM
same,Activity,KB [1],34%
COc1ccc(-c2oc3c(OC)c(OC)c(OC)c(O)c3c(=O)c2OC)cc1[N+](=O)[O-],Activity,KB [1],13%
COc1ccc(-c2oc3c(OC)c(OC)c(OC)c(O)c3c(=O)c2OC)cc1I,Activity,KB [1],<=13%
COc1c(I)cc(-c2oc3c(OC)c(OC)c(OC)c(O)c3c(=O)c2OC)cc1I,Activity,KB [1],<=13%
